According to ChEMBL document CHEMBL2396651, “Improving the biological activity of the antimicrobial peptide anoplin by membrane anchoring through a lipophilic amino acid derivative” (Bioorg Med Chem Lett, 2013):
Values after ≈ are worked out from the molar mass of the structure shown. Numbered stars: 1 amine (or outer) side, 2 acyl side, 3 side chain; on linkers, the order of the positions; unused ones are H or OH. Square brackets hold non-standard residues; d marks the D form. Peptide text beside a SMILES is read from it. * marks the point of attachment. X1 = CCCCCCCCC[C@H](N[*:1])C(=O)[*:2]; Decanoyl = CCCCCCCCCC(=O)*

How the values were obtained:
[1] = Induction of membrane lysis in DOPC large unilamellar vesicles model assessed as release of carboxyfluorescein at 50 ug/mL by fluorescence spectroscopic analysis relative to control; assay type: physicochemical
[2] = tested on: Staphylococcus aureus; assay: Antibacterial activity against Staphylococcus aureus ATCC […] assessed as growth inhibition after 24 hrs by broth microdilution method; assay type: functional
[3] = Therapeutic index, ratio of EC50 for hemolysis of sheep erythrocytes to MIC for Escherichia coli ATCC 8739; conditions: read-out: TI
How it was run: (§1)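 Computed as the hemolytic EC50 divided by the MIC against the named strain, both in the same mass-per-volume units. Both inputs come from this paper's hemoglobin-leakage and growth-inhibition assays.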

[4] = tested on: Escherichia coli; assay: Antibacterial activity against Escherichia coli ATCC 8739 assessed as growth inhibition after 24 hrs by broth microdilution method; assay type: functional; conditions: ATCC 8739, 24 h
[5] = Therapeutic index, ratio of EC50 for hemolysis of sheep erythrocytes to MIC for Staphylococcus aureus ATCC […]; conditions: read-out: TI; how it was run: as §1
[6] = Hemolytic activity in sheep erythrocytes after 1 hr; assay type: ADME, cell-based; conditions: Ovis aries, Erythrocyte
How it was run: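 Red blood cells were exposed to the peptides, and hemoglobin leakage was the read-out.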

[7] = Induction of membrane lysis in DOPC/DOPG large unilamellar vesicles model assessed as release of carboxyfluorescein at 50 ug/mL by fluorescence spectroscopic analysis relative to control; assay type: physicochemical

Molecule	Activity [1]	MIC [2]	MIC [4]	Activity [7]	selectivity ratio [3]	selectivity ratio [5]	EC50 [6]
CCCCCCCCC[C@H](NC(=O)[C@H](CC(C)C)NC(=O)[C@@H](NC(=O)[C@H](CCCCN)NC(=O)[C@@H](NC(=O)[C@H](CCCNC(=N)N)NC(=O)[C@H](CCCCN)NC(=O)[C@H](CC(C)C)NC(=O)[C@H](CC(C)C)NC(=O)CN)[C@@H](C)CC)[C@@H](C)O)C(N)=O (H-GLLKRIKTL[X1]-NH2)	48%	2.5 µg/mL (≈ 2.04 µM)	10.3 µg/mL (≈ 8.42 µM)	48%	3.7	30.8	77 µg/mL (≈ 62.9 µM)
CCCCCCCCCC(=O)NCC(=O)N[C@@H](CC(C)C)C(=O)N[C@@H](CC(C)C)C(=O)N[C@@H](CCCCN)C(=O)N[C@@H](CCCNC(=N)N)C(=O)N[C@H](C(=O)N[C@@H](CCCCN)C(=O)N[C@H](C(=O)N[C@@H](CC(C)C)C(=O)N[C@@H](CC(C)C)C(N)=O)[C@@H](C)O)[C@@H](C)CC (Decanoyl-GLLKRIKTLL-NH2)	62%	2.5 µg/mL (≈ 1.91 µM)	2.5 µg/mL (≈ 1.91 µM)	100%	2	2	5 µg/mL (≈ 3.82 µM)
CCCCCCCCC[C@H](NC(=O)[C@H](CCCNC(=N)N)NC(=O)[C@H](CCCCN)NC(=O)[C@H](CC(C)C)NC(=O)[C@H](CC(C)C)NC(=O)CN)C(=O)N[C@@H](CCCCN)C(=O)N[C@H](C(=O)N[C@@H](CC(C)C)C(=O)N[C@@H](CC(C)C)C(N)=O)[C@@H](C)O (H-GLLKR[X1]KTLL-NH2)	45%	2.5 µg/mL (≈ 2.04 µM)	10.3 µg/mL (≈ 8.42 µM)	48%	1.9	15.6	39 µg/mL (≈ 31.9 µM)

More lines, main results first:

Activity [1]	MIC [2]	MIC [4]	Activity [7]	Molecule	selectivity ratio [3]	selectivity ratio [5]	EC50 [6]
47%	2.5 µg/mL (≈ 2.04 µM)	5.2 µg/mL (≈ 4.25 µM)	48%	CCCCCCCCC[C@H](NC(=O)CN)C(=O)N[C@@H](CC(C)C)C(=O)N[C@@H](CCCCN)C(=O)N[C@@H](CCCNC(=N)N)C(=O)N[C@H](C(=O)N[C@@H](CCCCN)C(=O)N[C@H](C(=O)N[C@@H](CC(C)C)C(=O)N[C@@H](CC(C)C)C(N)=O)[C@@H](C)O)[C@@H](C)CC (H-G[X1]LKRIKTLL-NH2)	10.5	43.2	108 µg/mL (≈ 88.3 µM)
41%	20.6 µg/mL	41 µg/mL	35%	H-GLLKRIKTLL-NH2 [ANOPLIN]	> 12.2	> 24.3	> 500 µg/mL
